Experimental data as given in ChEMBL document CHEMBL1155246, “Synthesis, antioxidant properties and radioprotective effects of new benzothiazoles and thiadiazoles” (Bioorg Med Chem, 2009).

Key:
[1] = test system: Radical scavenging activity; experiment: Antioxidant activity assessed as DPPH free radical scavenging activity by UV spectroscopic method; assay type: functional
[2] = Antioxidant activity assessed as ABTS free radical scavenging activity by radical cation discoloration assay; assay type: functional
How it was run: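 ABTS radical cation made by mixing aqueous 7.0 mM ABTS with potassium persulfate to 3.5 mM final and holding overnight in the dark. It was diluted with ethanol to an initial A734 of 0.70 at 30 °C. Test compound was added at several concentrations. Absorbance at 734 nm was read at 0, 0.5 and 1 min, then every 5 min to steady state. IC50 was taken as the concentration giving 50% reduction of the radical cation.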

[3] = Acute toxicity in Swiss CD1 mouse assessed as lethality after 48 hrs; assay type: organism-based; conditions: in vivo
How it was run: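 Male six-week-old Swiss CD1 mice; compound given intraperitoneally at different concentrations; deaths counted at 48 h to derive LD50tox/48H, the concentration killing 50% of animals.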

Mus musculus [4] = experiment: Radioprotective activity against gamma radiation-induced toxicity in Swiss CD1 mouse assessed as survival at 368 mg/kg, ip administered 90 mins before 8.2 Gy irradiation measured after 30 days; assay type: functional; conditions: Swiss CD1, light or radiation study, route intraperitoneal
How it was run: (§1)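 Male six-week-old Swiss CD1 mice, 10 per group; compound in Mygliol 812 given ip (20 ml/kg) at maximum tolerated dose (1/2 LD50tox/48H) 90 min before 60Co gamma irradiation (300 mGy/min) at 8.2 Gy (LD99.9/30days) or 10.2 Gy; survival percentage at day 30.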

Mus musculus [5] = experiment: Radioprotective activity against gamma radiation-induced toxicity in Swiss CD1 mouse assessed as survival at 368 mg/kg, ip administered 90 mins before 10.2 Gy irradiation measured after 30 days; assay type: functional; conditions: Swiss CD1, light or radiation study, route intraperitoneal; how it was run: as §1
Mus musculus [6] = experiment: Radioprotective activity against gamma radiation-induced toxicity in Swiss CD1 mouse assessed as survival at 340 mg/kg, ip administered 90 mins before 8.2 Gy irradiation measured after 30 days; assay type: functional; conditions: Swiss CD1, light or radiation study, route intraperitoneal; how it was run: as §1
Mus musculus [7] = experiment: Radioprotective activity against gamma radiation-induced toxicity in Swiss CD1 mouse assessed as survival at 340 mg/kg, ip administered 90 mins before 10.2 Gy irradiation measured after 30 days; assay type: functional; conditions: Swiss CD1, light or radiation study, route intraperitoneal; how it was run: as §1
Mus musculus [8] = experiment: Radioprotective activity against gamma radiation-induced toxicity in Swiss CD1 mouse assessed as survival at 308 mg/kg, ip administered 90 mins before 8.2 Gy irradiation measured after 30 days; assay type: functional; conditions: Swiss CD1, light or radiation study, route intraperitoneal; how it was run: as §1
Mus musculus [9] = experiment: Radioprotective activity against gamma radiation-induced toxicity in Swiss CD1 mouse assessed as survival at 308 mg/kg, ip administered 90 mins before 10.2 Gy irradiation measured after 30 days; assay type: functional; conditions: Swiss CD1, light or radiation study, route intraperitoneal; how it was run: as §1
Mus musculus [10] = experiment: Radioprotective activity against gamma radiation-induced toxicity in B6D2F1 mouse assessed as survival at 260 mg/kg, ip administered 15 mins before 8.8 Gy irradiation measured after 30 days; assay type: functional; conditions: B6D2F1, light or radiation study, route intraperitoneal
Mus musculus [11] = experiment: Radioprotective activity against gamma radiation-induced toxicity in Swiss CD1 mouse assessed as survival at 260 mg/kg, ip administered 90 mins before 8.2 Gy irradiation measured after 30 days; assay type: functional; conditions: Swiss CD1, light or radiation study, route intraperitoneal; how it was run: as §1
Mus musculus [12] = experiment: Radioprotective activity against gamma radiation-induced toxicity in Swiss CD1 mouse assessed as survival at 260 mg/kg, ip administered 90 mins before 10.2 Gy irradiation measured after 30 days; assay type: functional; conditions: Swiss CD1, light or radiation study, route intraperitoneal; how it was run: as §1
Mus musculus [13] = experiment: Radioprotective activity against gamma radiation-induced toxicity in B6D2F1 mouse assessed as survival at 260 mg/kg, ip administered 15 mins before 10.8 Gy irradiation measured after 30 days; assay type: functional; conditions: B6D2F1, light or radiation study, route intraperitoneal
Mus musculus [14] = experiment: Radioprotective activity against gamma radiation-induced toxicity in Swiss CD1 mouse assessed as survival at 349 mg/kg, ip administered 90 mins before 8.2 Gy irradiation measured after 30 days; assay type: functional; conditions: Swiss CD1, light or radiation study, route intraperitoneal; how it was run: as §1
Mus musculus [15] = experiment: Radioprotective activity against gamma radiation-induced toxicity in Swiss CD1 mouse assessed as survival at 349 mg/kg, ip administered 90 mins before 10.2 Gy irradiation measured after 30 days; assay type: functional; conditions: Swiss CD1, light or radiation study, route intraperitoneal; how it was run: as §1
Mus musculus [16] = experiment: Radioprotective activity against gamma radiation-induced toxicity in B6D2F1 mouse assessed as survival at 480 mg/kg, ip administered 15 mins before 8.8 Gy irradiation measured after 30 days; assay type: functional; conditions: B6D2F1, light or radiation study, route intraperitoneal
Mus musculus [17] = experiment: Radioprotective activity against gamma radiation-induced toxicity in B6D2F1 mouse assessed as survival at 240 mg/kg, ip administered 15 mins before 8.8 Gy irradiation measured after 30 days; assay type: functional; conditions: B6D2F1, light or radiation study, route intraperitoneal
Mus musculus [18] = experiment: Radioprotective activity against gamma radiation-induced toxicity in Swiss CD1 mouse assessed as survival at 480 mg/kg, ip administered 90 mins before 8.2 Gy irradiation measured after 30 days; assay type: functional; conditions: Swiss CD1, light or radiation study, route intraperitoneal; how it was run: as §1
Mus musculus [19] = experiment: Radioprotective activity against gamma radiation-induced toxicity in Swiss CD1 mouse assessed as survival at 480 mg/kg, ip administered 90 mins before 10.2 Gy irradiation measured after 30 days; assay type: functional; conditions: Swiss CD1, light or radiation study, route intraperitoneal; how it was run: as §1
Mus musculus [20] = experiment: Radioprotective activity against gamma radiation-induced toxicity in B6D2F1 mouse assessed as survival at 400 mg/kg, ip administered 15 mins before 8.8 Gy irradiation measured after 30 days; assay type: functional; conditions: B6D2F1, light or radiation study, route intraperitoneal
Mus musculus [21] = experiment: Radioprotective activity against gamma radiation-induced toxicity in B6D2F1 mouse assessed as survival at 400 mg/kg, ip administered 15 mins before 10.8 Gy irradiation measured after 30 days; assay type: functional; conditions: B6D2F1, light or radiation study, route intraperitoneal
Mus musculus [22] = experiment: Radioprotective activity against gamma radiation-induced toxicity in Swiss CD1 mouse assessed as survival at 400 mg/kg, ip administered 90 mins before 8.2 Gy irradiation measured after 30 days; assay type: functional; conditions: Swiss CD1, light or radiation study, route intraperitoneal; how it was run: as §1
Mus musculus [23] = experiment: Radioprotective activity against gamma radiation-induced toxicity in Swiss CD1 mouse assessed as survival at 400 mg/kg, ip administered 90 mins before 10.2 Gy irradiation measured after 30 days; assay type: functional; conditions: Swiss CD1, light or radiation study, route intraperitoneal; how it was run: as §1

| Structure (SMILES) | IC50 [1] [µM] | IC50 ([2]; read-out: IC50) [µM] | further results |
| --- | --- | --- | --- |
| N=c1sc2ccccc2n1CCO | > 4000 |  |  |
| CCSc1nn(CCSS(=O)(=O)O)c(=N)s1 |  | 8.32 |  |
| CCOc1ccc2nc(N)sc2c1 | > 4000 |  |  |
| Cc1ccc2c(c1)sc(=N)n2CCO | > 4000 |  |  |
| CCOc1ccc2c(c1)sc(=N)n2CCSS(=O)(=O)O |  |  | IC50 [2]: ND(Insoluble) |
| CCSc1nnc(NCCS)s1 | 110 | 390 | LD50 at 48 h [3]: > 736 mg/kg; survival at 368 mg/kg (Mus musculus [4]): 0%; survival at 368 mg/kg (Mus musculus [5]): 0% |
| CCc1nnc(S)s1 | 84 | 21.3 | LD50 at 48 h [3]: > 680 mg/kg; survival at 340 mg/kg (Mus musculus [6]): 30%; survival at 340 mg/kg (Mus musculus [7]): 0% |
| Cc1ccc2nc(NCCS)sc2c1 | 3170 | 4040 |  |
| SCCNc1nc2ccccc2s1 | 1390 | 1520 | LD50 at 48 h [3]: > 616 mg/kg; survival at 308 mg/kg (Mus musculus [8]): 60%; survival at 308 mg/kg (Mus musculus [9]): 0% |
| CCc1nn(CCSS(=O)(=O)O)c(=N)s1 |  | 51.9 |  |
| CCc1nn(CCO)c(=N)s1 | 2400 |  |  |
| CCSc1nn(CCO)c(=N)s1 | 3500 |  |  |
| CCc1nnc(N)s1 | > 4000 |  |  |
| CCOc1ccc2nc(S)sc2c1 | 46 | 88.4 |  |
| CCC(=O)Nc1nc2ccccc2s1 | > 4000 |  |  |
| Cc1ccc2nc(S)sc2c1 | 91 | 76.7 | LD50 at 48 h [3]: > 520 mg/kg; survival at 260 mg/kg (Mus musculus [10]): 100%; survival at 260 mg/kg (Mus musculus [11]): 80%; survival at 260 mg/kg (Mus musculus [12]): 0%; survival at 260 mg/kg (Mus musculus [13]): 0% |

| Structure (SMILES) | IC50 [1] [µM] | IC50 ([2]; read-out: IC50) [µM] | further results |
| --- | --- | --- | --- |
| CCSc1nnc(S)s1 | 53 | 23.1 | LD50 at 48 h [3]: 698 mg/kg; survival at 349 mg/kg (Mus musculus [14]): 0%; survival at 349 mg/kg (Mus musculus [15]): 0% |
| N=c1sc2ccccc2n1CCSS(=O)(=O)O |  |  | IC50 [2]: ND(Insoluble) |
| CCc1nn(CCSP(=O)(O)O)c(=N)s1 |  | 90.3 |  |
| CCOc1ccc2c(c1)sc(=N)n2CCO | 1400 |  |  |
| CCSc1nnc(N)s1 | > 4000 |  |  |
| CCC(=O)Nc1nc2ccc(C)cc2s1 | > 4000 |  |  |
| CCSc1nnc(NC(=O)CC)s1 | > 4000 |  |  |
| Cc1ccc2c(c1)sc(=N)n2CCSS(=O)(=O)O |  |  | IC50 [2]: ND(Insoluble) |
| CCSc1nn(CCSP(=O)(O)O)c(=N)s1 |  | 76.9 |  |
| CCOc1ccc2nc(NC(=O)CC)sc2c1 | > 4000 |  |  |
| CCC(=O)Nc1nnc(CC)s1 | > 4000 |  |  |
| Sc1nc2ccccc2s1 [2-MERCAPTOBENZOTHIAZOLE] | 92 | 79.8 | LD50 at 48 h [3]: > 960 mg/kg; survival at 480 mg/kg (Mus musculus [16]): 100%; survival at 240 mg/kg (Mus musculus [17]): 90%; survival at 480 mg/kg (Mus musculus [18]): 60%; survival at 480 mg/kg (Mus musculus [19]): 0% |
| NCCCNCCSP(=O)(O)O [AMIFOSTINE] | 100 |  | LD50 at 48 h [3]: 800 mg/kg; survival at 400 mg/kg (Mus musculus [20]): 100%; survival at 400 mg/kg (Mus musculus [21]): 60%; survival at 400 mg/kg (Mus musculus [22]): 50%; survival at 400 mg/kg (Mus musculus [23]): 20% |
| O=C1O[C@H]([C@@H](O)CO)C(O)=C1O [ASCORBIC ACID] | 20 | 46.5 |  |
| N[C@@H](CCC(=O)N[C@@H](CS)C(=O)NCC(=O)O)C(=O)O [GLUTATHIONE] | 96 |  |  |
| Cc1c(C)c2c(c(C)c1O)CCC(C)(C(=O)O)O2 (stereo not drawn) [TROLOX] | 34 |  |  |
